ChEMBL document CHEMBL1141390, “20S-protopanaxadiol-induced programmed cell death in glioma cells through caspase-dependent and -independent pathways” (J Nat Prod, 2007)
Active and inactive are the calls of the source. The rule behind the calls is not given here. Residues, ends and D or L forms follow the SMILES beside them. *: point of attachment. Cbz = O=C(OCc1ccccc1)*; CH2F = FC*

Key:
SF-188 [1] = assay: Inhibition of TNF-alpha-induced apoptosis in human SF188 cells; assay type: functional, cell-based
SF-188 [2] = assay: Inhibition of cycloheximide-induced apoptosis in human SF188 cells; assay type: functional, cell-based
SF-188 [3] = assay: Inhibition of 20S-protopanaxadiol-induced activation of caspases in human SF188 cells; assay type: cell-based
SF-188 [4] = assay: Inhibition of 20S-protopanaxadiol-induced apoptosis in human SF188 cells after 8 hrs by MTT assay; assay type: functional; parameters: scale not given: the % may be the effect or the level left
In short: (§1)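 SF188 cells were seeded at 2.5 × 10^5/mL 24 h before use. For the inhibitor arm, cells were pretreated for 2 h with various concentrations of Z-VAD-FMK, then 43.4 µM compound was added. Viability was read by MTT assay 8 h after compound addition.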

[5] = Cytotoxicity against human U87MG cells after 24 hrs; assay type: cell-based, U-87MG ATCC; conditions: U-87 MG
In short: (§2)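 Glioma cells seeded at 2.5 × 10^5/mL 24 h before treatment, then exposed to a range of concentrations for 24 h. Viability was measured by MTT assay, and cell death was read from the 24 h dose-response curve.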

[6] = Cytotoxicity against human SF188 cells at 108.4 uM within 10 hrs by MTT assay; assay type: cell-based; conditions: sf-188, 10 h
In short: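 Cells seeded at 2.5 × 10^5/mL 24 h beforehand were treated with 108.4 µM. Viability was measured by MTT assay at 1, 4, 6, 8, 10 and 24 h after treatment.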

U-87 MG [7] = assay: Induction of autophagy in human U87MG cells by MDC staining at 43.4 uM after 4 hrs; assay type: functional, cell-based; conditions: U-87MG ATCC
In short: (§3)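 SF188 and U87MG cells were treated with 43.4 or 108.4 µM compound for 4 h. Autophagic vacuoles were then visualized by monodansylcadaverine (MDC) staining.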

U-87 MG [8] = assay: Induction of autophagy in human U87MG cells by MDC staining at 108.4 uM after 4 hrs; assay type: functional, cell-based; conditions: U-87MG ATCC; in short: as §3
SF-188 [9] = assay: Reduction of Akt phosphorylation in human SF188 cells after 5 hrs; assay type: cell-based
U-87 MG [10] = assay: Increase in superoxide anion level in human U87MG cells after 2 hrs; assay type: functional, cell-based; conditions: U-87MG ATCC
In short: (§4)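 Superoxide anion was measured by dihydroethidine (HE) fluorescence using flow cytometry in SF188 or U87MG cells 2 h after treatment at several concentrations. Result is reported as the percentage of HE-positive cells.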

SF-188 [11] = assay: Induction of autophagy in human SF188 cells by MDC staining at 108.4 uM after 4 hrs; assay type: functional, cell-based; in short: as §3
SF-188 [12] = assay: Cell viability in human SF188 cells in presence of tBHQ at 86.8 uM; assay type: functional
U-87 MG [13] = assay: Induction of apoptosis in human U87MG cells at 108.4 uM within 7 hrs; assay type: functional, U-87MG ATCC
In short: (§5)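 SF188 or U87MG cells were treated with 108 µM compound and stained by TUNEL (ApopTag). Apoptotic cells were counted as % TUNEL-positive: at 3 h for SF188, at 7 h for U87MG. Untreated cells served as controls.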

SF-188 [14] = assay: Increase in superoxide anion level in human SF188 cells after 2 hrs; assay type: functional, cell-based; in short: as §4
SF-188 [15] = assay: Induction of autophagy in human SF188 cells by MDC staining at 43.4 uM after 4 hrs; assay type: functional, cell-based; in short: as §3
[16] = Cytotoxicity against human SF188 cells at 43.4 uM after 24 hrs by MTT assay; assay type: cell-based; conditions: sf-188, 24 h; in short: as §2
SF-188 [17] = assay: Induction of apoptosis in human SF188 cells at 108.4 uM within 3 hrs; assay type: functional; in short: as §5
Caspase-3 (Homo sapiens) = molecular target: T1, Caspase-3 (Homo sapiens) (UniProt P42574); assay: Activation of caspase 3 in human SF188 cells at 108.4 uM; assay type: cell-based; conditions: SF-188
T1 sequence (whole entry): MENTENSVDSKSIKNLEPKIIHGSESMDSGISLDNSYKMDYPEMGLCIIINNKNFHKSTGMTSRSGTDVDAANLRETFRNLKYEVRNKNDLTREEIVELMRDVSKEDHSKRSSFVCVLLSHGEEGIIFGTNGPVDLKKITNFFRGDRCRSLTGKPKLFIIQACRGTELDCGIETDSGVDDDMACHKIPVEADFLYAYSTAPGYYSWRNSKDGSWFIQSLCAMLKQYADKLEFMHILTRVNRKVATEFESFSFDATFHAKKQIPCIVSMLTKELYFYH
In short: (§6)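 Western blot of SF188 lysates after treatment with 108.4 µM compound, sampled at different time points or at different concentrations. 50 µg total protein loaded per lane. Pro-caspase and cleaved (active) caspase bands were detected, with actin as loading control.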

SF-188 [18] = assay: Cell viability in human SF188 cells in presence of Z-VAD-FMK; assay type: functional
[19] = Cytotoxicity against human U87MG cells at 108.4 uM after 24 hrs by MTT assay; assay type: cell-based; conditions: u-87mg atcc; in short: as §2
Caspase-9 (Homo sapiens) = molecular target: T2, Caspase-9 (Homo sapiens) (UniProt P55211); assay: Activation of caspase 9 in human SF188 cells at 108.4 uM; assay type: cell-based; conditions: SF-188; in short: as §6
T2 sequence (whole entry): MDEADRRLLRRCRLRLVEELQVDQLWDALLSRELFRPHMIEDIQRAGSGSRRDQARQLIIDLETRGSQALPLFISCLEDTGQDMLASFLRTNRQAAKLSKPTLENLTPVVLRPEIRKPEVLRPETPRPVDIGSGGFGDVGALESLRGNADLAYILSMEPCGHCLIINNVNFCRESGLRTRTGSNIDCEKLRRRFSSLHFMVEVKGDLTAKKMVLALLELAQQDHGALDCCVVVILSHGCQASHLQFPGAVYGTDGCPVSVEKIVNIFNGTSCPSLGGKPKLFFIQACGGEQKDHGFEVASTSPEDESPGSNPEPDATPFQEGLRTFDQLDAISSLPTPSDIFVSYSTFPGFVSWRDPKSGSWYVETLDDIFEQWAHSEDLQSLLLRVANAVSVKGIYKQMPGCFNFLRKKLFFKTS

Caspase-8 (Homo sapiens) = Caspase-8 (Homo sapiens) (UniProt Q14790); assay: Activation of caspase 8 in human SF188 cells at 108.4 uM; assay type: cell-based; conditions: SF-188; in short: as §6
SF-188 [20] = assay: Cell viability in human SF188 cells; assay type: functional; in short: as §1
SF-188 [21] = assay: Cell viability of human SF188 cells in presence of tBHQ, Z-VAD-FMK; assay type: functional
[22] = Cytotoxicity against human SF188 cells after 24 hrs; assay type: cell-based; conditions: SF-188, 24 h; in short: as §2
U-87MG ATCC [23] = assay: Activation of caspases in human U87MG cells; assay type: cell-based
In short: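 Western blot of U87MG cells treated with 108.4 µM compound for up to 9 h, probing pro- and cleaved caspases-8 and -3. 50 µg protein per lane. Lysate from treated SF188 cells served as positive control and actin as loading control.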

U-87MG ATCC [24] = assay: Reduction of Akt phosphorylation in human U87MG cells after 7 hrs; assay type: cell-based
Caspase-7 (Homo sapiens) = molecular target: T3, Caspase-7 (Homo sapiens) (UniProt P55210); assay: Activation of caspase 7 in human SF188 cells at 108.4 uM; assay type: cell-based; conditions: SF-188; in short: as §6
T3 sequence (whole entry): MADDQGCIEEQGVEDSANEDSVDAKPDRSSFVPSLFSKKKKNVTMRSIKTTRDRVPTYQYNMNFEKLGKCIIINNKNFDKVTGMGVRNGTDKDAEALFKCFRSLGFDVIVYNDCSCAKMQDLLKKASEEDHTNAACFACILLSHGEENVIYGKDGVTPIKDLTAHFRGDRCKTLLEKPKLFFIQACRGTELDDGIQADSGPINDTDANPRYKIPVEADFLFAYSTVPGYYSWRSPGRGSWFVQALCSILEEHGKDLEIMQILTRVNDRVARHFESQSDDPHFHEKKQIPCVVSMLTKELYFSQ

Chain of Caspase-8 (Homo sapiens) (Q14790 217-374 limits assumed): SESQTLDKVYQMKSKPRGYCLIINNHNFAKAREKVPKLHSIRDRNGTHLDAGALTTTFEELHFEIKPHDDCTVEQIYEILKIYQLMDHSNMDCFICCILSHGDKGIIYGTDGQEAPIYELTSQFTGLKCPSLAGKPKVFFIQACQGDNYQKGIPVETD
Chain of Caspase-8 (Homo sapiens) (Q14790 385-479 limits assumed): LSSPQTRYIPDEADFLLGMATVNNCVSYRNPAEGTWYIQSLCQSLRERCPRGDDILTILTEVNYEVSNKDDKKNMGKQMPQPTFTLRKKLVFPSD

In the case of `CC(C)[C@H](NC(=O)OCc1ccccc1)C(=O)N[C@@H](C)C(=O)N[C@@H](CC(=O)O)C(=O)CF` (Cbz-Val-Ala-Asp-CH2F), the Activity (SF-188 [1]) is reported as “Active”, the Activity (SF-188 [2]) is reported as “Active” and the Activity (SF-188 [3]) is reported as “Active”. For the same compound, the Activity (SF-188 [4]) was 44.72%.
For `CC(C)=CCC[C@](C)(O)[C@H]1CC[C@]2(C)[C@@H]1[C@H](O)C[C@@H]1[C@@]3(C)CC[C@H](O)C(C)(C)[C@@H]3CC[C@]12C`, the IC50 [5] was 38 µM, the Activity [6] was 90% and the Activity (U-87 MG [7]) was “Active”. The Activity (U-87 MG [8]) was “Active”, the Activity (SF-188 [9]) was “inactive” and the Activity (U-87 MG [10]) was “Active”. The Activity (SF-188 [11]) was “Active”, the Activity (SF-188 [12]) was 30.46% and the Activity (U-87 MG [13]) was 51.01%. The Activity (SF-188 [14]) was “Active”, the Activity (SF-188 [15]) was “Active” and the Activity [16] was 100%. The Activity (SF-188 [17]) was 42.67%, the Activity (Caspase-3 (Homo sapiens)) was “Active” and the Activity (SF-188 [18]) was 36%. For the same compound, the Activity [19] was 90%, the Activity (Caspase-9 (Homo sapiens)) was “Active” and the Activity (Caspase-8 (Homo sapiens)) was “Active”. The Activity (SF-188 [20]) was 16.5%, the Activity (SF-188 [21]) was 89.4% and the IC50 [22] was 24 µM. The Activity (U-87MG ATCC [23]) was “inactive”, the Activity (U-87MG ATCC [24]) was “Dose-dependent effect” and the Activity (Caspase-7 (Homo sapiens)) was “Active”.
